In ChEMBL document CHEMBL5370602, “Structure-Based Design of a Lead Compound Derived from Natural Schweinfurthins with Antitumor Properties That Target Oxysterol-Binding Protein” (J Med Chem, 2023):
Active and inactive are the calls of the source. The rule behind the calls is not given here.

How the values were obtained:
[1] = test system: U-87 MG; experiment: Antiproliferative activity against human U-87 MG cells assessed as inhibition of cell proliferation incubated for 72 hrs by CellTiter-Glo luminescent assay; format: functional, cell-based, U-87MG ATCC
How it was run: (§1)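 A549 in RPMI 1640 and U-87MG in DMEM, each with 10% FCS and 1% glutamine, at 37 °C and 5% CO₂. Cells seeded at 3000/well, dosed the next day, treated 72 h. Viability read by CellTiter-Glo luminescence with DMSO-treated cells set to 100%. IC50 taken from survival curves over three independent experiments.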

[2] = test system: A549; experiment: Antiproliferative activity against human A549 cells assessed as inhibition of cell proliferation incubated for 72 hrs by CellTiter-Glo luminescent assay; format: functional, cell-based; conditions: A549, 72 h; how it was run: as §1
[3] = molecular target: T1, Oxysterol-binding protein 1 (Homo sapiens, UniProt P22059); experiment: Inhibition of human C-terminal 6-His tagged OSBP ORD domain (401 to 807 residues) expressed in baculovirus-infected Sf9 cells assessed as reduction in DHE transfer from liposome (Le mimicking ER) to liposome (Lg mimicking golgi) with compound by FRET assay
T1 sequence (P22059 whole entry): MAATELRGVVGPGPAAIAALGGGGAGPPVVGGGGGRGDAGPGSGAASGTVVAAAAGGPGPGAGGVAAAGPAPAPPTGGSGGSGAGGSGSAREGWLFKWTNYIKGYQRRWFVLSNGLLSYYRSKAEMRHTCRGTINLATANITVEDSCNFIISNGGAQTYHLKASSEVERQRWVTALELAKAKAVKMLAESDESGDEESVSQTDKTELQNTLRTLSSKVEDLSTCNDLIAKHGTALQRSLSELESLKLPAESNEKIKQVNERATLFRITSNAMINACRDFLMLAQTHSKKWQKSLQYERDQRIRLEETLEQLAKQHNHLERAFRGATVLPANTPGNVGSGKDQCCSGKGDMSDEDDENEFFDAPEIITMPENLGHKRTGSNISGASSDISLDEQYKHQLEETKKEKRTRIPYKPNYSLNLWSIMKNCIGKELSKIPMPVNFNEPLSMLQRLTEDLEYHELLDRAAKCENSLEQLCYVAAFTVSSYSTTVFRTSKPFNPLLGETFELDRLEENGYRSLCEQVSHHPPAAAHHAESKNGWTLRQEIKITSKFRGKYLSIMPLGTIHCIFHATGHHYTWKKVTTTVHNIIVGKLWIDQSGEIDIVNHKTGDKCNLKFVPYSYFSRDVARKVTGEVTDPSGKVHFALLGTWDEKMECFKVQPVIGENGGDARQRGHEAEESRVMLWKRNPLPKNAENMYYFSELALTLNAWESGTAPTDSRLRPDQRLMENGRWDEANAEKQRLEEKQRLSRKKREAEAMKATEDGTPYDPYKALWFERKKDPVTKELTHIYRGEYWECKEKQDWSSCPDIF
How it was run: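 Purified human OSBP ORD (401-807, C-terminal 6×His) from baculovirus-infected Sf9 cells, used in a DHE sterol transfer fluorescence assay. Signal corrected for compound fluorescence. Kinetics fitted linearly or by ΔF = ΔFmax(1 − e^−kt) to give apparent k, which was plotted against compound concentration. Ki from a quadratic (tight binders) or hyperbolic equation, three independent experiments.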

[4] = Metabolic stability in mouse plasma assessed as compound remaining at 5 uM and measured after 120 mins by UPLC-MS/MS analysis; format: ADME, cell-free; conditions: read-out: Stability
How it was run: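 Male mouse plasma at 37 °C with compound added from a 5 µM solution […]. Sampled at 0, 15, 30, 45, 60 and 120 min, quenched with acetonitrile and read by LC-MS/MS (MRM) in duplicate. Procaine positive control. Remaining % and t1/2 derived from MRM area relative to t = 0.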

[5] = Metabolic stability in mouse liver microsomes assessed as compound remaining at 2.5 uM and measured after 45 mins in presence of NADPH by LC-MS/MS analysis; format: ADME, Microsome; conditions: read-out: Stability
[6] = Metabolic stability in mouse liver microsomes assessed as intrinsic clearance at 2.5 uM and measured upto 45 mins in presence of NADPH by LC-MS/MS analysis; format: ADME, Microsome; conditions: read-out: CLH
[7] = Metabolic stability in mouse liver microsomes assessed as compound remaining at 2.5 uM and measured after 45 mins in absence of NADPH by LC-MS/MS analysis; format: ADME, Microsome; conditions: read-out: Stability
[8] = Drug uptake in human hTERT-RPE1 cells assessed as drug co-localization with OSBP perinuclear region of cell incubated for 30 mins by immunofluorescence analysis; format: ADME, cell-based; conditions: tert-rpe1, 0.5 h
How it was run: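 hTERT-RPE-1 cells incubated 30 min with compound, then fixed (4% paraformaldehyde, 0.1% glutaraldehyde, 10 min), quenched with 50 mM NH₄Cl and permeabilized in saponin 0.05%/BSA 0.2%. Immunolabeled for OSBP and TGN-46. Compound imaged directly by UV-adapted widefield fluorescence (excitation 330, emission 410 nm).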

[9] = molecular target: T2, Oxysterol-binding protein 1 (Homo sapiens) (UniProt P22059); experiment: Inhibition of human OSBP in human hTERT-RPE1 cells co-transfected with GFP-P4MSidM and TagBFP-betaGalT1 assessed as increase in PI4P at TGN by measuring GFP-P4M fluorescence and measured after 50 mins by immunofluorescence analysis; format: cell-based
T2 sequence (whole entry): T1 sequence (P22059 whole entry)
How it was run: (§2)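 hTERT-RPE-1 cells electroporated with GFP-P4M^SidM (PI4P probe) and TagBFP-βGalT1, plated 18-24 h. Timelapse confocal imaging at 37 °C after compound addition, with P4M-GFP intensity at the TGN tracked over time and compared before and 50 min after addition. Mean of 4 to 6 independent experiments ± SEM.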

[10] = molecular target: T2, Oxysterol-binding protein 1 (Homo sapiens); experiment: Inhibition of human OSBP in human hTERT-RPE1 cells co-transfected with GFP-P4MSidM and TagBFP-betaGalT1 assessed as half life for inhibition of PI4P transfer by OBSP by immunofluorescence analysis; format: cell-based; how it was run: as §2
[11] = molecular target: T2, Oxysterol-binding protein 1 (Homo sapiens); experiment: Inhibition of human OSBP in human hTERT-RPE1 cells assessed as increase in OSBP recruitment at TGN and measured after 10 mins by confocal microscopy; format: cell-based
[12] = molecular target: T2, Oxysterol-binding protein 1 (Homo sapiens); experiment: Inhibition of human OSBP in human hTERT-RPE1 cells assessed as increase in OSBP recruitment at TGN and measured after 4 hrs by confocal microscopy; format: cell-based
[13] = molecular target: T3, mTORC1 (Homo sapiens) (UniProt P42345+Q8N122+Q9BVC4); experiment: Inhibition of mTORC1 signalling in human U-87 MG cells assessed as decrease in S6K phosphorylation at T389 residue at 0.05 to 1 uM incubated for 48 hrs by Western blot analysis; format: cell-based
How it was run: (§3)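 U-87 MG cells cultured two days, then exposed 48 h to increasing doses. Lysed in RIPA with protease inhibitors; 5 µg protein run on 4-20% SDS gels and transferred to PVDF. Probed for phospho/total AKT, S6, S6K, P62 and LC3, detected by ECL. Band intensities normalized to β-actin.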

[14] = molecular target: T3, mTORC1 (Homo sapiens); experiment: Inhibition of mTORC1 signalling in human U-87 MG cells assessed as decrease in S6 phosphorylation at S240/244 residue at 0.05 to 1 uM incubated for 48 hrs by Western blot analysis; format: cell-based; how it was run: as §3
[15] = molecular target: mTORC2 (Homo sapiens) (UniProt P42345+Q6R327+Q9BVC4+Q9BPZ7); experiment: Inhibition of mTORC2 signalling in human U-87 MG cells assessed as decrease in AKT phosphorylation at S473 residue at 0.05 to 1 uM incubated for 48 hrs by Western blot analysis; format: cell-based; how it was run: as §3
[16] = test system: U-87 MG; experiment: Induction of autophagy in human U-87 MG cells assessed as decrease in LC3I expression at 0.05 to 1 uM incubated for 48 hrs by Western blot analysis; format: functional, cell-based; conditions: U-87MG ATCC; how it was run: as §3
[17] = test system: U-87 MG; experiment: Induction of autophagy in human U-87 MG cells assessed as increase in LC3II expression at 0.05 to 1 uM incubated for 48 hrs by Western blot analysis; format: functional, cell-based; conditions: U-87MG ATCC; how it was run: as §3
[18] = test system: U-87 MG; experiment: Induction of autophagy in human U-87 MG cells assessed as decrease in P62 expression at 0.05 to 1 uM incubated for 48 hrs by Western blot analysis; format: functional, cell-based; conditions: U-87MG ATCC; how it was run: as §3

Compound	IC50 [1] [nM]	IC50 [2] [nM]	Ki [3] [nM]	other results
CC(C)=CCc1c(O)cc(/C=C/c2cc(O)c3c(c2)C[C@@H]2C(C)(C)[C@H](O)[C@H](O)C[C@@]2(C)O3)cc1O [VEDELIANIN]	15	966	< 1	
CC(C)=CCC/C(C)=C/Cc1cc(/C=C/c2cc(O)c(CC=C(C)C)c(O)c2)cc(O)c1O [MAPPAIN]	7000	> 10000	3000	
COc1cc(/C=C/c2cc(O)c(CC=C(C)C)c(O)c2)cc2c1O[C@@]1(C)[C@H](C2)C(C)(C)[C@H](O)C[C@@H]1O	510	1120	254	
CC1(C)CCc2c(O)cc(CCc3cc(O)c4c(c3)C[C@@H]3C(C)(C)[C@H](OC=O)CC[C@@]3(C)O4)cc2O1	67	3040	3220	
COc1cc(/C=C/c2cc(O)c3c(c2)OC(C)(C)CC3)cc2c1O[C@]1(C)CC[C@@H](OC=O)C(C)(C)[C@H]1C2	380	2420	523	
CC1(C)CCc2c(O)cc(CCc3cc(O)c4c(c3)C[C@@H]3C(C)(C)[C@H](O)CC[C@@]3(C)O4)cc2O1	77	3910	< 1	
COc1cc(/C=C/c2cc(O)c3c(c2)OC(C)(C)CC3)cc2c1O[C@]1(C)C[C@@H](O)[C@@H](O)C(C)(C)[C@H]1C2	336	1100	16	
COc1cc(CCc2cc(O)c3c(c2)OC(C)(C)CC3)cc2c1O[C@]1(C)CC[C@@H](OC=O)C(C)(C)[C@H]1C2	1480	> 10000	3700	
C#CCOc1cc(/C=C/c2cc(O)c(CC=C(C)C)c(O)c2)cc2c1O[C@]1(C)CC[C@@H](O)C(C)(C)[C@H]1C2	286	3900	43	
CC1(C)CCc2c(O)cc(/C=C/c3cc(O)c4c(c3)C[C@@H]3C(C)(C)[C@H](O)CC[C@@]3(C)O4)cc2O1	9.4	647	< 1	remaining at 2 h, 5 µM [4]: 100%; remaining at 0.75 h, 2.5 µM [5]: 48.6%; microsomal CLint at 2.5 µM [6]: 32 µL/min/mg; remaining at 0.75 h, 2.5 µM [7]: 100%
COc1cc(/C=C/c2cc(O)c(CC=C(C)C)c(O)c2)cc2c1O[C@]1(C)CC[C@@H](O)C(C)(C)[C@H]1C2 [SCHWEINFURTHIN F]	98	605	6	
C=CCOc1cc(/C=C/c2cc(O)c(CC=C(C)C)c(O)c2)cc2c1O[C@]1(C)CC[C@@H](O)C(C)(C)[C@H]1C2	420	5000	31	
COc1cc(/C=C/c2cc(O)c3c(c2)OC(C)(C)C(O)C3)cc2c1O[C@]1(C)C[C@@H](O)[C@@H](O)C(C)(C)[C@H]1C2 (some centres undefined) [SCHWEINFURTHIN H]	656	1790	401	
COc1cc(CCc2cc(O)c3c(c2)OC(C)(C)CC3)cc2c1O[C@]1(C)CC[C@@H](O)C(C)(C)[C@H]1C2	3850	> 10000	46	
COc1cc(/C=C/c2cc(O)c(CC=C(C)C)c(O)c2)cc2c1O[C@]1(C)C[C@@H](O)[C@@H](O)C(C)(C)[C@H]1C2 [SCHWEINFURTHIN E]	22	397	< 1	
C=CCc1c(/C=C/c2cc(O)c(CC=C(C)C)c(O)c2)cc2c(c1O)O[C@]1(C)CC[C@@H](O)C(C)(C)[C@H]1C2	457	2860	119	
COc1cc(/C=C/c2cc(O)c3c(c2)OC(C)(C)CC3)cc2c1O[C@]1(C)C[C@@H](O)[C@@H](OC=O)C(C)(C)[C@H]1C2	500	2150	829	
CC(C)=CCc1c(O)cc(/C=C/c2cc3c(c4c2C=CCO4)O[C@]2(C)CC[C@@H](O)C(C)(C)[C@H]2C3)cc1O	481	> 10000	37	
COc1cc(/C=C/c2cc(O)c3c(c2)OC(C)(C)CC3)cc2c1O[C@]1(C)CC[C@@H](O)C(C)(C)[C@H]1C2	478	2530	64	
CC(C)=CCc1c(O)cc(/C=C/c2cc(O)c3c(c2)C[C@@H]2C(C)(C)[C@H](O)CC[C@@]2(C)O3)cc1O [SCHWEINFURTHIN G]	8	359	< 1	Drug uptake [8]: Active; inhibition [9]: Active; T1/2 [10]: 10 min; inhibition [11]: Active; inhibition [12]: inactive; inhibition [13]: Dose-Dependent Effect; inhibition [14]: Dose-Dependent Effect; inhibition [15]: Dose-Dependent Effect; Activity [16]: Dose-Dependent Effect; Activity [17]: Dose-Dependent Effect; Activity [18]: Dose-Dependent Effect; remaining at 2 h, 5 µM [4]: 100%; remaining at 0.75 h, 2.5 µM [5]: 23%; microsomal CLint at 2.5 µM [6]: 90 µL/min/mg; remaining at 0.75 h, 2.5 µM [7]: 100%
